Test results published in ChEMBL document CHEMBL4513216, “Probing the Open Global Health Chemical Diversity Library for Multistage-Active Starting Points for Next-Generation Antimalarials” (ACS Infect Dis, 2020).

Test: Toxicity liver stage against HepG2, at 10uM
Assay type: cell-based
Set-up: test concentration 10 uM, cell line HepG2-A16-CD81EGFP
Conditions: human, HepG2-A16-CD81EGFP cells; read-out: INHIBITION
How it was run: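 Uninfected HepG2-A16-CD81EGFP cells, 3 × 10^3 per well, 1536-well, plated on prespotted compound at 10 μM final, parasite-free screening media added to match infected plates; puromycin 10 μM positive, DMSO 0.5% negative; run in parallel with 48 h PbLuc assay at 37 °C, 5% CO2; viability by CellTiter-Glo luminescence, normalized to controls.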

| Structure (SMILES) | cytotoxicity at 10 µM [%] |
| --- | --- |
| FC(F)COc1ccccc1NCc1nnsc1Cl | -2.63 |
| O=C(NCc1nccn1CCc1ccccc1)NCC1CCC1 | 4.7 |
| O=C1CC2(CCN(CCO)C2)CN1c1cccc(F)c1 (stereo unspecified) | -149 |
| CCc1nc(CSC2CCCN(c3cnn(C)c3)C2=O)cs1 (stereo unspecified) | 14.1 |
| CC(=O)NCc1ccc(C(=O)N2CCCc3c(F)ccc(C)c32)o1 | -0.883 |
| CN(CC(F)(F)F)C(=O)CN1CCC(c2cc3ccccc3[nH]2)CC1 | 4.93 |
| CC(NCCn1cccn1)c1cc(F)ccc1F (stereo unspecified) | 6.33 |
| COc1cccc(S(=O)(=O)NC(=O)COC2CCCC2)c1 | -7.1 |
| CCOc1ccc(C(F)(F)F)cc1NC(=O)N1CCNC(=O)C1 | -1.11 |
| Cc1cccc(CN2C(=O)CC[C@@H]3[C@H]2CCN3Cc2ccc(F)cc2)n1 | -72.1 |
| O=C(CNC1(c2ccc(Cl)cc2)CCOCC1)NC1CCCC1 | 2.32 |
| CCN(CC)S(=O)(=O)N(C)Cc1ccncc1 | 0.52 |
| O=C(C[C@@H]1COC[C@H]2CN(Cc3ccc(F)cc3)C[C@@H]12)N1CCCC1 | 4.09 |
| COC(C)c1cccc(NCc2ccsc2)c1 (stereo unspecified) | -4.53 |
| COc1ccc(C(C)=O)cc1CN1CCn2cccc2C1C (stereo unspecified) | -6.62 |
| CC(C)CS(=O)(=O)Nc1ccc([C@H]2OCC(=O)N[C@@H]2CO)cc1 | 2.79 |
| CCCc1cc(N2CCC(NC3CCS(=O)(=O)C3)CC2)nc(C)n1 (stereo unspecified) | -6.65 |
| COCCN1C(=O)C2(CCC(C(=O)Nc3cccc(C)c3)CC2)N=C1C (stereo unspecified) | 9.76 |
| CCOc1ncccc1CNS(=O)(=O)N1CCOCC1 | -10.2 |

| Structure (SMILES) | cytotoxicity at 10 µM [%] |
| --- | --- |
| Cc1ccn(CCNC(=O)C2CCN(S(=O)(=O)c3ccc(F)cc3)C2)n1 (stereo unspecified) | -24.5 |
| CC(C)C(C)NC(=O)Nc1ccc(F)c(C(N)=O)c1 (stereo unspecified) | -6.54 |
| Cc1cncc(NCC(O)c2ccco2)n1 (stereo unspecified) | 5.58 |
| O=C([C@H]1C[C@@H]2CCN(c3cccc(F)c3)C[C@H]2O1)N1CCCCO1 | 1.67 |
| Cn1ccc2c(C(=O)N3CC[C@@]4(O)CCCC[C@H]4C3)cccc21 | -42.9 |
| CSc1nccn1-c1cccc(C(=O)NCCN2CCS(=O)(=O)CC2)c1 | -3.97 |
| Cn1ncc2c(N3CCCC4(CCNC4)C3)nc(C(C)(C)C)nc21 (stereo unspecified) | -45.8 |
| CCNC(=O)Nc1c(C)cnn1Cc1cc(F)ccc1F | 5.28 |
| Cn1ccnc1-c1nccn1-c1cccc(CN2CCCC2)c1 | -2.36 |
| COc1ccccc1-c1cc(C(=O)N2CCCC2)c2cnn(C)c2n1 | 9.4 |
| COCC1CC2(CCNCC2)CN1c1ncccn1 (stereo unspecified) | 7.51 |
| O=S(=O)(c1ccc(F)cc1Cl)N1CCCC1c1ccncc1 (stereo unspecified) | -7.95 |
| CN1CC2(CCN(C(=O)Cn3ncc4ccccc4c3=O)CC2)OC1=O | -2.96 |
| N#Cc1cccc(N2CCCC3(C2)CN(c2ncc(F)cn2)CCO3)n1 (stereo unspecified) | 22.3 |
| CCOCCCn1c(NC(=O)c2cnc(C)cn2)nc2ccccc21 | -18.7 |
| CNCC(=O)N[C@H]1CN(c2nc(C)c3c(n2)CCCC3)C[C@@H]1C1CC1 | 13.2 |
| CN1CCO[C@@H]2CN(S(=O)(=O)c3ccccc3)C[C@@H]2C1 | 0.93 |
| CCC(NC(=O)CCCNC(=O)OC)c1cc(F)ccc1F (stereo unspecified) | -2.34 |
| CCS(=O)(=O)N1CCC(c2nnc(CN3CCCC3)n2C2CC2)CC1 | 14.9 |

| Structure (SMILES) | cytotoxicity at 10 µM [%] |
| --- | --- |
| CCn1ncc2c1CCCC2NCc1csc(C(C)C)n1 (stereo unspecified) | -1.69 |
| Cc1c(CN2CCc3nc4sccc4c(=O)n3CC2)cnn1C | -2.75 |
| Cc1cnn(CC2CCCN2C(=O)c2cc(Cl)ccc2F)c1 (stereo unspecified) | -5.82 |
| CCCOC1CCCN(C(=O)Cn2cccc(C(F)(F)F)c2=O)C1 (stereo unspecified) | -0.912 |
| CN(Cc1cnn(C)c1)C(=O)c1ccc(=O)n(Cc2ccccc2)n1 | -134 |
| CS(=O)(=O)Nc1nn(Cc2ccc(F)cc2)cc1Br | 5.88 |
| CC(=O)c1ccc(N2CCC3(CCC(=O)N(C4CC4)C3)CC2)nc1 | 4.36 |
| O=C(CCc1cccnc1)N1CCCCC1c1ccn2ccnc2n1 (stereo unspecified) | -4.28 |
| COC(=O)C(C)NCc1ccc2[nH]c(C)c(C)c2c1 (stereo unspecified) | 2.4 |
| CNC(=O)c1ccc(S(=O)(=O)NCCc2ccccn2)cc1 | -14.3 |
| O=C(c1ccncc1)N1CCN2C[C@H](Oc3cncnc3)C[C@H]2C1 | 8.7 |
| Cn1c(=O)cc(C(=O)NC(Cc2ccsc2)c2cccnc2)[nH]c1=O (stereo unspecified) | 0.913 |
| O=C1C[C@H]2[C@@H](CCN2C(=O)c2ccccc2)N1CCN1CCOCC1 | -3.33 |
| Cc1cc(C)nc(N2CCOC(C)(C(=O)N(C)C)C2)n1 (stereo unspecified) | -3.04 |
| CN1CCc2ccc(NCc3cccs3)cc2C1=O | -4.72 |
| CC(CS(C)(=O)=O)N(C(=O)Nc1ccc(F)cc1F)C1CC1 (stereo unspecified) | 4.08 |
| Cn1cc(-c2cnc(-c3ccnn3C)nc2)cc1C(=O)NC1CC1 | 3.77 |
| CN(C)C(=O)c1cc(-c2ccc(S(C)(=O)=O)cc2)c2cnn(C)c2n1 | 3.63 |
